Calls of active or inactive are those of the source. The rule behind the calls is not given here.
Tests used:
Mus musculus [1] = assay: In vivo antinociceptive activity was determined by mouse abdominal irritant test (MAIT) in male pathogen free albino CD-1 mice; format: functional, Abdomen; parameters: concentration or dose not given beside the values
Summary of the method: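 Mice were dosed orally by gavage at several doses, with vehicle controls. Acetylcholine bromide was given at 5.5 mg/kg ip at set intervals later, and writhing was observed. Percent antinociception was calculated per dose from responders per group. ED50 and 95% confidence limits came from Litchfield-Wilcoxon probit analysis with a chi-square linearity test.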

Mus musculus [2] = assay: In vivo antinociceptive activity was determined by Mouse abdominal irritant test (MAIT)in male pathogen free albino CD-1 mice at 30 mg/kg; format: functional; settings: Abdomen
Summary of the method: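 Compound or vehicle was given to mice by oral gavage at 30 mg/kg. After set intervals, acetylcholine bromide was injected at 5.5 mg/kg ip. Percent inhibition was the percentage of responders per group.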

Rattus norvegicus [3] = assay: In vivo antinociceptive activity was determined using in rat abdominal irritant test (RAIT) assay; format: functional; settings: Abdomen
Rattus norvegicus [4] = organism: Rattus norvegicus; assay: QT interval was determined during cardiovascular test in normotensive male albino Long-Evans rat; format: functional, Heart; parameters: concentration or dose not given beside the values
[5] = target: T1, Alpha-2C adrenergic receptor (Rattus norvegicus, UniProt P22086); assay: In vitro binding affinity against alpha-2C adrenergic receptor of male Wistar rat
T1 sequence (P22086 whole entry): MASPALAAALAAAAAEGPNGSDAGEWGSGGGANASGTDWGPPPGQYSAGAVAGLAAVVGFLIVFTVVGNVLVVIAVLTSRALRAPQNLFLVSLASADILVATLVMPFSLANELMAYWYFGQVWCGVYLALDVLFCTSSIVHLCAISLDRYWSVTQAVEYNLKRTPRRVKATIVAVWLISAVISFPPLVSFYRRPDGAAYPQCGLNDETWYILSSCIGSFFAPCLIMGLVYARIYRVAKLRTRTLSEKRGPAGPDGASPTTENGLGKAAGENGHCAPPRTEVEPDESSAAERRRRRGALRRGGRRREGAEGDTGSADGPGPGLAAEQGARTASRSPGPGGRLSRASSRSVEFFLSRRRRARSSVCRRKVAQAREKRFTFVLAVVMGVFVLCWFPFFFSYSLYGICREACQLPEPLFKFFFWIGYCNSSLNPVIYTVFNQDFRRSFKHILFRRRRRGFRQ

Rattus norvegicus [6] = organism: Rattus norvegicus; assay: QT interval was determined during cardiovascular test in normotensive male albino Long-Evans rat; delta QT; format: functional, Heart
Rattus norvegicus [7] = assay: In vivo antinociceptive activity was determined using in Rat abdominal irritant test(RAIT) assay; IA=inactive; format: functional, organism-based; settings: Abdomen
[8] = target: Adrenergic receptor alpha-2 (Rattus norvegicus) (UniProt P22086+P19328+P22909); assay: compounds were tested for agonistic activity in Alpha2 Adrenoceptor in Rat abdominal irritant test (RAIT); format: functional; settings: Abdomen
Sequence of Adrenergic receptor alpha-2 (Rattus norvegicus) (P19328 whole entry, looked up, one chain of several): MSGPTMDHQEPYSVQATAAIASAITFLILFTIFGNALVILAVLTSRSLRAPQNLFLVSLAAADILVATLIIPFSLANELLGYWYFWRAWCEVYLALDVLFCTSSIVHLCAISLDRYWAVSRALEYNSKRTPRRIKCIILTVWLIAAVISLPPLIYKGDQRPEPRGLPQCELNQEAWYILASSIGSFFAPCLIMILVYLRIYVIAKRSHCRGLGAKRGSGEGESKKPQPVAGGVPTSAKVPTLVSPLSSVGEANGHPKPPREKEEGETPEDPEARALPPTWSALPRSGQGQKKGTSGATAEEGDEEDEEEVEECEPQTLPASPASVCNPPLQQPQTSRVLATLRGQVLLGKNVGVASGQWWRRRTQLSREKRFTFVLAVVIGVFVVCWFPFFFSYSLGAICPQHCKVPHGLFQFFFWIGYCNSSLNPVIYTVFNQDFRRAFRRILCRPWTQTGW
Sequence of Adrenergic receptor alpha-2 (Rattus norvegicus) (P22909 whole entry, looked up, one chain of several): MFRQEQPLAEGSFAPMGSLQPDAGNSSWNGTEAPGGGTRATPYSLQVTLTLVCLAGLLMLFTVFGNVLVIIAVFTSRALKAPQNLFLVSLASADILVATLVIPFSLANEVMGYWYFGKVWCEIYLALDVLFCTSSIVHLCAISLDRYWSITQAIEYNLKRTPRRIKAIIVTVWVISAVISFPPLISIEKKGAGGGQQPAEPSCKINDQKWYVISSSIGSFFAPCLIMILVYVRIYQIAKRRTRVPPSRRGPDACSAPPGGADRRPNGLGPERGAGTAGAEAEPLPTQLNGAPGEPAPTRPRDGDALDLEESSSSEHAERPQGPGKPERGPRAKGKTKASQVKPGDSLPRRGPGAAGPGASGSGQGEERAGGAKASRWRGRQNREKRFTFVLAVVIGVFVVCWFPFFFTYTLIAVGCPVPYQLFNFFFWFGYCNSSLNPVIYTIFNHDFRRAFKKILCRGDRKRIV

Rattus norvegicus [9] = organism: Rattus norvegicus; assay: QT interval was determined during cardiovascular test in normotensive male albino Long-Evans rat;delta QT; format: functional, Heart

Q: How did the Inhibition (Mus musculus [1]) turn out when CC(c1c[nH]cn1)c1scc(Br)c1Br.O=C(O)/C=C/C(=O)O (stereo not given) was run?
A: 80%

Q: For c1csc(Cc2c[nH]cn2)c1, which inhibition in vivo at 30 mg/kg (Mus musculus [2]) is on record?
A: 60%

Q: How did the Inhibition (Mus musculus [1]) turn out when COC(c1c[nH]cn1)c1cscc1Br.O=C(O)/C=C/C(=O)O (stereo not given) was run?
A: 100%

Q: And the ED50 (Rattus norvegicus [3])?
A: 3.6 mg/kg

Q: Which results are given for CC(c1c[nH]cn1)c1sccc1Br.Cl (stereo not given)?
A: Inhibition (Mus musculus [1]): 100%; ED50 (Rattus norvegicus [3]): 0.97 mg/kg

Q: With Cc1cc(Cc2c[nH]cn2)c(C)s1.O=C(O)/C=C/C(=O)O as the molecule, how does the Inhibition (Mus musculus [1]) read?
A: 100%

Q: What about the ED50 (Rattus norvegicus [3]) of the same molecule?
A: 0.9 mg/kg

Q: How did the inhibition in vivo at 30 mg/kg (Mus musculus [2]) turn out when Cc1ccc(Cc2c[nH]cn2)s1 was run?
A: 33%

Q: For O=C(O)/C=C/C(=O)O.c1nc(Cc2ccsc2)c[nH]1, which Inhibition (Mus musculus [1]) is on record?
A: 100%

Q: What about the ED50 (Rattus norvegicus [3]) of the same molecule?
A: 0.97 mg/kg

Q: How did the Inhibition (Mus musculus [1]) turn out when Brc1csc(Cc2c[nH]cn2)c1Br.Cl was run?
A: 93%

Q: What about the ED50 (Rattus norvegicus [3]) of the same molecule?
A: 7.1 mg/kg

Q: Which Inhibition (Mus musculus [1]) does the source give for Cl.c1nc(Cc2cc3c(s2)CCCC3)c[nH]1 here?
A: 7%

Q: What does the source list for Cc1sccc1Cc1c[nH]cn1.O=C(O)/C=C/C(=O)O?
A: Inhibition (Mus musculus [1]): 100%; ED50 (Rattus norvegicus [3]): 0.89 mg/kg

Q: Which Inhibition (Mus musculus [1]) does the source give for CC(C)c1cc(Cc2c[nH]cn2)c(C(C)C)s1.O=C(O)/C=C/C(=O)O here?
A: 40%

Q: How did the Inhibition (Mus musculus [1]) turn out when CCc1cscc1C(C)c1c[nH]cn1.O=C(O)/C=C/C(=O)O (stereo not given) was run?
A: 100%

Q: And the Activity (Rattus norvegicus [4])?
A: 32%

Q: What about the ED50 (Rattus norvegicus [3]) of the same molecule?
A: 0.48 mg/kg

Q: With Cc1sccc1C(C)c1c[nH]cn1.O=C(O)/C=C/C(=O)O (stereo not given) as the molecule, how does the Inhibition (Mus musculus [1]) read?
A: 100%

Q: And the ED50 (Rattus norvegicus [3])?
A: 1.6 mg/kg

Q: For Cc1ccsc1C1(c2c[nH]cn2)CC1.O=C(O)/C=C/C(=O)O, which Inhibition (Mus musculus [1]) is on record?
A: 40%

Q: Which results are given for Brc1csc(Cc2c[nH]cn2)c1.Cl?
A: Inhibition (Mus musculus [1]): 80%; ED50 (Rattus norvegicus [3]): 5.2 mg/kg; Ki [5]: 1.4 nM

Q: How did the Inhibition (Mus musculus [1]) turn out when Cc1csc(C)c1Cc1c[nH]cn1.O=C(O)/C=C/C(=O)O was run?
A: 100%

Q: With Brc1ccsc1Cc1c[nH]cn1.Cl as the molecule, how does the inhibition in vivo at 30 mg/kg (Mus musculus [2]) read?
A: 100%

Q: And the ED50 (Rattus norvegicus [3])?
A: 2 mg/kg

Q: Which results are given for Cc1cscc1Cc1c[nH]cn1.O=C(O)/C=C/C(=O)O?
A: Inhibition (Mus musculus [1]): 100%; Activity (Rattus norvegicus [4]): 34%; ED50 (Rattus norvegicus [3]): 0.35 mg/kg

Q: Cc1ccsc1C(C)c1c[nH]cn1 (single isomer, unassigned; (+)) was tested. Which ED50 (Rattus norvegicus [3]) did it give?
A: 1.18 mg/kg

Q: And the Activity (Rattus norvegicus [6])?
A: 24%

Q: Which Inhibition (Mus musculus [1]) does the source give for CCc1cc(Cc2c[nH]cn2)c(CC)s1.O=C(O)/C=C/C(=O)O here?
A: 100%

Q: And the ED50 (Rattus norvegicus [3])?
A: 0.31 mg/kg

Q: Cc1csc(C(C)c2c[nH]cn2)c1C (stereo not given) was tested. Which IA (Rattus norvegicus [7]) did it give?
A: inactive

Q: With COC(c1c[nH]cn1)c1sccc1Br.O=C(O)/C=C/C(=O)O (stereo not given) as the molecule, how does the Inhibition (Mus musculus [1]) read?
A: 53%

Q: What does the source list for CC(c1c[nH]cn1)c1cscc1Br.O=C(O)/C=C/C(=O)O (stereo not given)?
A: Inhibition (Mus musculus [1]): 100%; ED50 (Rattus norvegicus [3]): 0.31 mg/kg

Q: How did the inhibition in vivo at 30 mg/kg (Mus musculus [2]) turn out when Cc1csc(Cc2c[nH]cn2)c1C.Cl was run?
A: 100%

Q: And the ED50 (Rattus norvegicus [3])?
A: 4.7 mg/kg

Q: For CCC(c1c[nH]cn1)c1sccc1C.O=C(O)/C=C/C(=O)O (stereo not given), which Inhibition (Mus musculus [1]) is on record?
A: 100%

Q: And the IA (Rattus norvegicus [7])?
A: inactive

Q: With Cc1cccc([C@H](C)c2c[nH]cn2)c1C [DEXMEDETOMIDINE] as the molecule, how does the ED50 (Rattus norvegicus [3]) read?
A: 0.12 mg/kg

Q: Which results are given for COC(c1c[nH]cn1)c1cscc1C.O=C(O)/C=C/C(=O)O (stereo not given)?
A: Inhibition (Mus musculus [1]): 100%; ED50 (Rattus norvegicus [3]): 4.4 mg/kg

Q: CCc1sccc1Cc1c[nH]cn1.O=C(O)/C=C/C(=O)O was tested. Which Inhibition (Mus musculus [1]) did it give?
A: 100%

Q: What about the Activity (Rattus norvegicus [4]) of the same molecule?
A: 28%

Q: What about the ED50 (Rattus norvegicus [3]) of the same molecule?
A: 0.27 mg/kg

Q: Which Inhibition (Mus musculus [1]) does the source give for Clc1cc(Cc2c[nH]cn2)c(Cl)s1.O=C(O)/C=C/C(=O)O here?
A: 100%

Q: What about the ED50 (Rattus norvegicus [3]) of the same molecule?
A: 3.2 mg/kg

Q: What does the source list for Brc1sccc1Cc1c[nH]cn1.O=C(O)/C=C/C(=O)O?
A: ED50 [8]: 1.1 mg/kg; Inhibition (Mus musculus [1]): 100%

Q: How did the Activity (Rattus norvegicus [6]) turn out when CC(c1c[nH]cn1)c1cscc1Br (stereo not given) was run?
A: 20%

Q: Which Inhibition (Mus musculus [1]) does the source give for CCC(c1c[nH]cn1)c1cscc1C.O=C(O)/C=C/C(=O)O (stereo not given) here?
A: 100%

Q: What about the ED50 (Rattus norvegicus [3]) of the same molecule?
A: 2.6 mg/kg

Q: For CC(c1c[nH]cn1)c1sccc1Br (stereo not given), which Activity (Rattus norvegicus [9]) is on record?
A: 23%

Q: And the ED50 (Rattus norvegicus [3])?
A: 0.97 mg/kg

Q: For Cc1cscc1C(C)c1c[nH]cn1.O=C(O)/C=C/C(=O)O (stereo not given), which Inhibition (Mus musculus [1]) is on record?
A: 100%

Q: What about the ED50 (Rattus norvegicus [3]) of the same molecule?
A: 0.27 mg/kg

Q: With O=C(O)/C=C/C(=O)O.c1ccc2c(Cc3c[nH]cn3)csc2c1 as the molecule, how does the Inhibition (Mus musculus [1]) read?
A: 0.441%

Q: What about the ED50 (Rattus norvegicus [3]) of the same molecule?
A: 0.44 mg/kg

Q: Which results are given for Cc1ccsc1C(C)c1c[nH]cn1.Cl (stereo not given)?
A: Inhibition (Mus musculus [1]): 100%; ED50 (Rattus norvegicus [3]): 2.2 mg/kg

Q: With Brc1cscc1Cc1c[nH]cn1.O=C(O)/C=C/C(=O)O as the molecule, how does the Inhibition (Mus musculus [1]) read?
A: 100%

Q: What about the Activity (Rattus norvegicus [4]) of the same molecule?
A: 11%

Q: And the ED50 (Rattus norvegicus [3])?
A: 0.38 mg/kg

Q: With CCc1cscc1Cc1c[nH]cn1.O=C(O)/C=C/C(=O)O as the molecule, how does the Inhibition (Mus musculus [1]) read?
A: 100%

Q: And the Activity (Rattus norvegicus [4])?
A: 48%

Q: What about the ED50 (Rattus norvegicus [3]) of the same molecule?
A: 0.32 mg/kg

Q: Cl.c1ccc2sc(Cc3c[nH]cn3)cc2c1 was tested. Which Inhibition (Mus musculus [1]) did it give?
A: 20%

Q: Which results are given for Cc1ccsc1Cc1c[nH]cn1.Cl?
A: inhibition in vivo at 30 mg/kg (Mus musculus [2]): 100%; ED50 (Rattus norvegicus [3]): 0.87 mg/kg; Activity (Rattus norvegicus [6]): 22%
